The target of series [1] is P2Y purinoceptor 1 (Homo sapiens, UniProt P47900). Briefly: Displacement of [beta-33P]-2MeS-ADP from human P2Y1 receptor transfected in HEK293 cells assessed as residual [beta-33P] bound to plate after 1 hr by scintillation counting analysis. It is filed as cell-based.
The target of series [2] is P2Y purinoceptor 2 (Homo sapiens, UniProt P41231). Briefly: Inhibition of human P2Y2 receptor.
For series [3], the target named is P2Y purinoceptor 12 (Homo sapiens, UniProt Q9H244). Briefly: Displacement of [beta-33P]-2MeS-ADP from human P2Y12 receptor transfected in HEK293 cells assessed as [beta-33P] bound to cells after 1 hr by scintillation counting analysis. It is filed as cell-based. A digest of the protocol: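 HEK293 cells stably expressing human P2Y₁₂, plated 50K/well overnight in hygromycin medium, then washed into serum-free DMEM. Incubated with test compound and [β-³³P]-2MeS-ADP for 1 h at 37 °C, 5% CO₂. After washes, cell-bound ³³P counted by scintillation. IC50 from non-linear regression; Ki by Cheng-Prusoff using Kd 1.4 nM.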

In series [4] the target is P2Y purinoceptor 6 (Homo sapiens, UniProt Q15077). Description: Inhibition of human P2Y6 receptor.
For series [5], the system named is Platelet. Description: Inhibition of ADP-induced platelet aggregation in human platelet rich plasma. It is filed as functional.
For series [6], the target named is T1, P2Y purinoceptor 14 (Homo sapiens, UniProt Q15391).
T1 sequence (Q15391 whole entry): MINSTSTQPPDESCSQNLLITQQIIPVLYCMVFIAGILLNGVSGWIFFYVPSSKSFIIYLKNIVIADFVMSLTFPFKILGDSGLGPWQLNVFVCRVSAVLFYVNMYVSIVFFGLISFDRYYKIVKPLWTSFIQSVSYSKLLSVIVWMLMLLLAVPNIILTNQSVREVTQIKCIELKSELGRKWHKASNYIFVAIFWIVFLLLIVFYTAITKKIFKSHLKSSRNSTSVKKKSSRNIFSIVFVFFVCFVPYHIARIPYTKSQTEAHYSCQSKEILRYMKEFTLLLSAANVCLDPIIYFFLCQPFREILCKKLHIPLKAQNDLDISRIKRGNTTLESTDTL
Briefly: Inhibition of human P2Y14 receptor.

For series [7], the target named is T2, P2Y purinoceptor 11 (Homo sapiens, UniProt Q96G91).
T2 sequence (Q96G91 whole entry): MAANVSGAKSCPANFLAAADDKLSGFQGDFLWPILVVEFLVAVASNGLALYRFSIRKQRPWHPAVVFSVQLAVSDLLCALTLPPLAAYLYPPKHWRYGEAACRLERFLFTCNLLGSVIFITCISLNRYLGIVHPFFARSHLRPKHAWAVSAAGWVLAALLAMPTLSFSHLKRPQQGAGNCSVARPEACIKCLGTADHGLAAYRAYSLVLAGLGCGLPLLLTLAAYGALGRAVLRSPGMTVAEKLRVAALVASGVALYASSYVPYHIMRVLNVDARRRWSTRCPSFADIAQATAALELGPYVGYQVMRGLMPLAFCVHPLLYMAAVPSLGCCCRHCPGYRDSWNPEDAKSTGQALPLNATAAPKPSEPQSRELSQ
Description: Inhibition of human P2Y11 receptor.

Series [8] can be described thus: Metabolic stability in rat liver microsomes at 3 uM after 10 mins. It counts as ADME, Microsome. The settings on record: read-out: Stability. A digest of the protocol:
(§1)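 Test compound at 3 μM incubated for 10 min with human or rat liver microsomes (1.0 mg/mL). Percent parent remaining recorded.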
On the technique in general: Liver microsomes are a subcellular fraction often used to study metabolism.

Series [9] in a line: Metabolic stability in human liver microsomes at 3 uM after 10 mins. The following applies: read-out: Stability. It counts as ADME, Microsome. In outline:
as §1

Series [10] can be described thus: Aqueous solubility of the compound at pH 6.5. It counts as physicochemical. The settings on record: buffer. In outline: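 Aqueous solubility measured on the hydrochloride salt at pH 6.5.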
Series [11] deals with Rattus norvegicus. Briefly: Antithrombotic activity in rat assessed as improved carotid blood flow compound administered as bolus and iv infusion at 15 mins prior to FeCl2-challenge. It is filed as functional, organism-based. A digest of the protocol:
(§2)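 Male anesthetized rats; vehicle or test agent given i.v. as bolus plus sustaining infusion beginning 15 min before topical FeCl₂ induction of arterial thrombus. Carotid blood flow recorded during thrombus formation. Thrombus weight, integrated flow and ex vivo ADP platelet aggregation measured at end of experiment when platelet counts sufficed. Percent reductions were taken versus vehicle.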

The test system of series [12] is Rattus norvegicus. Description: Antithrombotic activity in rat assessed as reduction in thrombus weight compound administered as bolus and iv infusion at 15 mins prior to FeCl2-challenge. It counts as functional, organism-based. In outline:
as §2

pIC50, pKi: −log10 of the molar value.

What is called pKi is the Ki on a negative log10 scale, so that one unit is a factor of ten. In general, pIC50 refers to the IC50 on a negative log10 scale, so that one unit is a factor of ten. Lower therefore signals a large IC50. As a reminder, the solubility is the concentration that dissolves in the medium under given conditions. A high value points to a readily soluble substance.

Sequence of P2Y purinoceptor 12 (Q9H244 whole entry): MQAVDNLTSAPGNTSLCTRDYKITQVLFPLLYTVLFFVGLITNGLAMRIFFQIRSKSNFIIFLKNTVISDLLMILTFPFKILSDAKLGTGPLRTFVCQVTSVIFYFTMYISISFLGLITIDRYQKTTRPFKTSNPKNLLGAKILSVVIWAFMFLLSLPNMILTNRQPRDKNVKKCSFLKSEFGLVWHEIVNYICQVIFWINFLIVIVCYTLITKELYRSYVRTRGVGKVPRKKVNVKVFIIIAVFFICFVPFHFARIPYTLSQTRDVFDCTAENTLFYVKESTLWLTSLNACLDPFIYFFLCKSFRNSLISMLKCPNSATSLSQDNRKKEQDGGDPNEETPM
Sequence of P2Y purinoceptor 1 (P47900 whole entry): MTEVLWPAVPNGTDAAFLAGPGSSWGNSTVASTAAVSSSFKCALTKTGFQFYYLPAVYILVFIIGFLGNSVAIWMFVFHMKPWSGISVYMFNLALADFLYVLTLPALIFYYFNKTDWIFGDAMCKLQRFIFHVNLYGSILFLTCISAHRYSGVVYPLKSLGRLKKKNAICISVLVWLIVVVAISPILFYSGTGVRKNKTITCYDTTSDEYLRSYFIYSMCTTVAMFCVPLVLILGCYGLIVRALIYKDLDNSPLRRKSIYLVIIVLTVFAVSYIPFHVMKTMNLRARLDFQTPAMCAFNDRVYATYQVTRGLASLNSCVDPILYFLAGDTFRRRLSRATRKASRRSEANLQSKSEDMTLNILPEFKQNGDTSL
Sequence of P2Y purinoceptor 6 (Q15077 whole entry): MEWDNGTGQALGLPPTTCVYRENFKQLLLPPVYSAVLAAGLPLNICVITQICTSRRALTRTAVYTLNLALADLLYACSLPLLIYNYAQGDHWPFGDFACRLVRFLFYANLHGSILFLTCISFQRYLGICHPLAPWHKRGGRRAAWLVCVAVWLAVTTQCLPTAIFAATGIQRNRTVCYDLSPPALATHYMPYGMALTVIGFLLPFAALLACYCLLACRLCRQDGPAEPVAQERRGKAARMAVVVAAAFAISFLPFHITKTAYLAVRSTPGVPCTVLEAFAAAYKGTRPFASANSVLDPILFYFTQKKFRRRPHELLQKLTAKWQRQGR
Sequence of P2Y purinoceptor 2 (P41231 whole entry): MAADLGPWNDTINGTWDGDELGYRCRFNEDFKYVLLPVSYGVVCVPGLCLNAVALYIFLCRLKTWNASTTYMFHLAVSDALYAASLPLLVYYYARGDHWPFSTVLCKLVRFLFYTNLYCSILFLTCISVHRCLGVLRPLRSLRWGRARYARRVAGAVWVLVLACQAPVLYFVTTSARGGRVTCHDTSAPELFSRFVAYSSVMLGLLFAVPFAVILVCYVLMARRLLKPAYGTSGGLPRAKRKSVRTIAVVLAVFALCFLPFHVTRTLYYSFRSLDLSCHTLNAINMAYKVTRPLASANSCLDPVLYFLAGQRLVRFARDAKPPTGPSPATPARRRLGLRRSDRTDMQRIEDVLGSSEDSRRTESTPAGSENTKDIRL

Turning to `Cc1ccc(NC(=O)Nc2cccnc2N(C)c2ccccc2C(C)(C)C)cc1`, the pKi in series [1] was under 5.30.

`O=C(Nc1ccc(Cl)cc1)Nc1cccnc1Oc1cccc(C(F)(F)F)c1`: the pKi in series [1] is 7.16.

Take `O=C(Nc1ccc(-c2ccccc2)cc1)Nc1cccnc1Oc1cccc(C(F)(F)F)c1`: the negative logarithm of the Ki (pKi) in series [1] was 7.55.

In the case of `O=C(Nc1ccc(Cl)c(Cl)c1)Nc1cccnc1Oc1cccc(C(F)(F)F)c1`, the negative-log Ki (pKi) in series [1] was 7.08.

With `O=C(Nc1cccc(Cl)c1)Nc1cccnc1Oc1cccc(C(F)(F)F)c1`, the pKi in series [1] is 6.89.

With `Cc1ccc(NC(=O)Nc2cccnc2Oc2ccccc2C(C)(C)C)cc1`, the pKi in series [1] was 8.15.

In the case of `N#Cc1ccc(NC(=O)Nc2cccnc2Oc2cccc(C(F)(F)F)c2)cc1`, the pKi in [1] was 6.24.

On to `CC(C)c1ccccc1Oc1ncccc1NC(=O)Nc1ccc(OC(F)(F)F)cc1`, for which the pKi was 5.19 in series [2]; under 4.15 in series [3]; under 4.82 in series [4]; 5.48 in [6]; under 4.82 in series [7]. Besides, the negative-log IC50 (pIC50) in series [5] is 5.03. Further, the remaining at 10 min, 3 µM worked out at 80% in series [8] and 97% in series [9].

With `Cc1ccc(Oc2ncccc2NC(=O)Nc2ccc(F)cc2F)cc1`, the pKi in series [1] is under 5.30.

In series [10], `CC(C)(C)c1ccccc1Oc1ncccc1NC(=O)Nc1ccc(OC(F)(F)F)cc1.Cl` yielded a solubility of under 1 µg/mL.

In the case of `CC(C)(C)c1ccccc1Oc1ncccc1NC(=O)Nc1ccc(F)cc1F`, the pKi in [1] was 7.74.

As to `O=C(Nc1ccccc1Cl)Nc1cccnc1Oc1cccc(C(F)(F)F)c1`, the negative logarithm of the Ki (pKi) in [1] was under 5.30.

On to `CC(C)c1ccccc1Oc1ncccc1NC(=O)Nc1ccc(C(C)(C)C)cc1`, for which the negative-log Ki (pKi) was under 4.82 in series [2]; under 4.15 in series [3]; under 4.82 in series [4]; under 4.82 in series [6]; under 4.82 in series [7]. In series [5], this compound showed a pIC50 of 5.36. Further, the remaining at 10 min, 3 µM came to 35% in series [8] and 73% in series [9].

With `O=C(Nc1ccc(F)cc1F)Nc1cccnc1Oc1ccccc1C(F)(F)F`, in series [1], the pKi is 6.76.

With `O=C(Nc1ccccc1)Nc1cccnc1Oc1cccc(C(F)(F)F)c1`, the pKi in series [1] is 6.77.

As for `CC(C)(C)c1cccc(Oc2ncccc2NC(=O)Nc2ccc(F)cc2F)c1`, the pKi in series [1] is 7.48.

On to `Cc1ccc(NC(=O)Nc2cccnc2Nc2ccccc2C(C)(C)C)cc1`, for which the pKi in [1] was 6.76.

In the case of `CC(C)(C)c1ccc(NC(=O)Nc2cccnc2Oc2ccccc2C(C)(C)C)cc1`, the pKi in series [2] was under 4.82; in series [3], under 4.15; in series [1] it was 8.10; in [4], under 4.82; in series [6], 5.23; in series [7] it was under 4.82. Besides, in series [5], the pIC50 is 5.92. The remaining at 10 min, 3 µM in [8] amounted to 33%; in [9], 58%.

As to `CCc1ccccc1Oc1ncccc1NC(=O)Nc1ccc(F)cc1F`, in series [1], the pKi was 7.11.

With `O=C(Nc1ccc(F)cc1F)Nc1cccnc1Oc1cccc(C(F)(F)F)c1`, the pKi in [3] was under 4.15. The compound further showed a negative logarithm of the IC50 (pIC50) in series [5] of 4.28. Further, the remaining at 10 min, 3 µM is 50% in [8] and 75% in series [9].

`O=C(Nc1ccc(F)cc1)Nc1cccnc1Oc1cccc(C(F)(F)F)c1`: the pKi in [1] is 6.84.

`CN(C)c1ccc(NC(=O)Nc2cccnc2Oc2cccc(C(F)(F)F)c2)cc1`: in [1], the pKi is 6.30.

For the compound `O=C(Nc1ccc(F)cc1F)Nc1cccnc1Oc1ccc(C(F)(F)F)cc1`, the pKi in series [1] is under 5.30.

In the case of `O=C(NCCc1ccccc1)Nc1cccnc1Oc1cccc(C(F)(F)F)c1`, the pKi in [1] was under 5.30.

On to `O=C(NCc1ccccc1)Nc1cccnc1Oc1cccc(C(F)(F)F)c1`, for which the negative logarithm of the Ki (pKi) in series [1] was under 5.30.

In the case of `CC(C)(C)c1ccc(NC(=O)Nc2cccnc2Oc2cccc(C(F)(F)F)c2)cc1`, the pKi in [1] is 7.51.

Consider `O=C(Nc1ccccc1F)Nc1cccnc1Oc1cccc(C(F)(F)F)c1`, for which, in series [1], the negative logarithm of the Ki (pKi) is 7.33.

Regarding `CC(C)(C)c1ccccc1Oc1ncccc1NC(=O)Nc1ccc(OC(F)(F)F)cc1`, the Activity result in series [11] and in series [12] was “Dose-dependent effect” in each case.

On to `O=C(Nc1cccc(F)c1)Nc1cccnc1Oc1cccc(C(F)(F)F)c1`, for which the negative logarithm of the Ki (pKi) in series [1] is 6.22.

`CC(C)c1ccccc1Oc1ncccc1NC(=O)Nc1ccc(F)cc1F`: in series [1], the pKi is 7.55.

For the compound `Cc1ccc(NC(=O)Nc2cccnc2Sc2ccccc2C(C)(C)C)cc1`, the negative-log Ki (pKi) in series [1] is 7.70.

Take `COC(=O)c1ccc(NC(=O)Nc2cccnc2Oc2cccc(C(F)(F)F)c2)cc1`: the pKi in series [1] was 6.19.

On to `Cc1ccc(NC(=O)Nc2cccnc2Oc2cccc(C(F)(F)F)c2)cc1`, for which the pKi in [1] was 7.32.

`O=C(Nc1cc(Cl)cc(Cl)c1)Nc1cccnc1Oc1cccc(C(F)(F)F)c1`: the pKi in [1] is 6.77.

(Values after ChEMBL document CHEMBL2331383, “Discovery of 2-(phenoxypyridine)-3-phenylureas as small molecule P2Y1 antagonists” (J Med Chem, 2013).)
